Tests used:
[1] = Cytotoxicity against MDCK cells assessed reduction in cell viability after 48 hrs by MTT assay; assay type: cell-based, Canis lupus familiaris; conditions: dog, read-out: CTD50
Procedure, shortened: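 MDCK monolayers were grown in MEM with 5% fetal calf serum and washed with serum-free MEM. Compounds (5 mg/ml DMSO stock) were applied as twofold dilutions, 1000–4 microgram/ml in MEM, for 48 h at 37°C. After PBS washes, MTT (0,5 mg/ml) was added for 60 min at 37°C, 5% CO2. Formazan was dissolved in DMSO and read at 535 nm. CTD50 is the concentration cutting viability 50%.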

[2] = Selectivity index, ratio of CTD50 for MDCK cells to ED50 for Influenza A virus (A/California/07/09(H1N1)) pdm09; assay type: toxicity, cell-based; conditions: dog, read-out: Selectivity Index

| Structure (SMILES) | CC50 at 48 h [1] | selectivity ratio [2] |
| --- | --- | --- |
| CC(=O)c1c(O)c(C)c(O)c2c1OC1=CC(=O)/C(=C(/C)NCCC(=O)O)C(=O)[C@@]12C | 147 µM | 20.3 |
| CC(=O)C1=C(O)C=C2Oc3c4c(c(C)c(O)c3[C@@]2(C)C1=O)O/C(=C\c1ccncc1)C4=O | 46.4 µM | 6.1 |
| COc1c(C)c(O)c(C(=O)/C=C/c2ccc(Cl)cc2)c2c1[C@@]1(C)C(=Cc3c(c(C)nn3-c3ccccc3)[C@@H]1O)O2 | 116 µM | 1.5 |
| CC(=O)C1=C(O)C=C2Oc3c(C(=O)CSc4nc5ccccc5o4)c(O)c(C)c(O)c3[C@@]2(C)C1=O | 2 µM | 1 |
| COc1ccccc1/C=C/C(=O)c1c(O)c(C)c(OC)c2c1OC1=Cc3c(c(C)nn3-c3ccccc3)[C@H](O)[C@]12C | 909 µM | 14 |
| COc1c(C)c(O)c2c(c1C(=O)CSCCC(=O)O)OC1=CC(O)=C(C(C)=O)C(=O)[C@@]12C | 938 µM | 5.8 |
| CC(=O)c1c(O)c(C)c(O)c2c1OC1=CC(=O)/C(=C(/C)N[C@@H](CC(C)C)C(=O)O)C(=O)[C@@]12C | 13.1 µM | 2 |
| COc1ccccc1/C=C1\Oc2c(C)c(O)c3c(c2C1=O)OC1=CC(O)=C(C(C)=O)C(=O)[C@@]13C | 32.6 µM | 6.8 |
| COc1c(C)c(O)c(C(=O)/C=C/c2ccc(Cl)cc2)c2c1[C@]1(C)C(=Cc3c(c(C)nn3-c3ccccc3)[C@H]1O)O2 | 253 µM | 4.6 |
| CSCC[C@H](N/C(C)=C1\C(=O)C=C2Oc3c(C(C)=O)c(O)c(C)c(O)c3[C@@]2(C)C1=O)C(=O)O | 21.1 µM | 5 |
| CC(=O)C1=C(O)C=C2Oc3c4c(c(C)c(O)c3[C@@]2(C)C1=O)O/C(=C\c1cccnc1)C4=O | 53.4 µM | 7.7 |
| COc1c(C)c(O)c2c(c1C(=O)CSC1=NCCS1)OC1=CC(O)=C(C(C)=O)C(=O)[C@@]12C | 105 µM | 7.1 |
| CC(=O)C1=C(O)C=C2O[C@@]34O[C@]3(C(C)=O)C(=O)C(C)=C(O)[C@@]4(O)[C@]2(C)C1=O | 152 µM | 5.3 |
| CC(=O)C1=C(O)C=C2Oc3c(C(=O)CSCc4ccccc4)c(O)c(C)c(O)c3[C@@]2(C)C1=O | 6.4 µM | 3 |
| COc1cccc(/C=C/C(=O)c2c(O)c(C)c(OC)c3c2OC2=Cc4c(c(C)nn4-c4ccccc4)C(=O)[C@@]23C)c1OC | 34.6 µM | 4 |
| CC(=O)c1c(O)c(C)c(O)c2c1OC1=CC(=O)/C(=C(/C)NCCCC(=O)O)C(=O)[C@@]12C | 130 µM | 3.7 |
| CC(=O)c1c(O)c(C)c(O)c2c1OC1=Cc3c(c(C)nn3-c3ccccc3)[C@@H](O)[C@@]12C | 26.3 µM | 11 |
| CC(=O)C1=C(O)C=C2O[C@]34O[C@@]3(C(C)=O)C(=O)C(C)=C(O)[C@]4(O)[C@@]2(C)C1=O | 234 µM | 22 |
| CC(=O)C1=C(O)C=C2Oc3c4c(c(C)c(O)c3[C@]2(C)C1=O)OCC4=O | 132 µM | 2 |
| CC(=O)c1c(O)c(C)c(O)c2c1OC1=CC(=O)/C(=C(/C)NCCCC(=O)O)C(=O)[C@]12C | 83.9 µM | 3 |
| CC(=O)C1=C(O)C=C2Oc3c(C(=O)CSc4nc5ccccc5s4)c(O)c(C)c(O)c3[C@@]2(C)C1=O | 58.9 µM | 2 |
| COc1ccc(/C=C/C(=O)c2c(O)c(C)c(OC)c3c2OC2=Cc4c(c(C)nn4-c4ccccc4)[C@@H](O)[C@@]23C)cc1OC | 431 µM | 12.5 |
| COc1c(C)c(O)c(C(=O)/C=C/c2ccccc2)c2c1[C@@]1(C)C(=Cc3c(c(C)nn3-c3ccccc3)[C@@H]1O)O2 | 106 µM | 1.7 |
| COc1c(C)c(O)c(C(=O)/C=C/c2ccccc2)c2c1[C@]1(C)C(=Cc3c(c(C)nn3-c3ccccc3)[C@H]1O)O2 | 36.5 µM | 1.1 |
| CC(=O)C1=C(O)C=C2Oc3c(C(=O)CSCc4ncccc4C(=O)O)c(O)c(C)c(O)c3[C@@]2(C)C1=O | 177 µM | 3.1 |
| COc1ccc(/C=C/C(=O)c2c(O)c(C)c(OC)c3c2OC2=Cc4c(c(C)nn4-c4ccccc4)[C@@H](O)[C@@]23C)c(OC)c1 | 517 µM | 20 |
| COc1cc(/C=C/C(=O)c2c(O)c(C)c(OC)c3c2OC2=Cc4c(c(C)nn4-c4ccccc4)[C@@H](O)[C@@]23C)cc(OC)c1OC | 98.4 µM | 12 |
| CC(=O)C1=C(O)C=C2Oc3c(C(C)=O)c(OC(=O)c4ccccc4Br)c(C)c(OC(=O)c4ccccc4Br)c3[C@@]2(C)C1=O | 31.1 µM | 4 |

| Structure (SMILES) | CC50 at 48 h [1] | selectivity ratio [2] |
| --- | --- | --- |
| CC(=O)C1=C(O)C[C@H]2Oc3c(C(C)=O)c(O)c(C)c(O)c3[C@@]2(C)C1=O | 14.5 µM | 1.8 |
| CC(=O)c1c(O)c(C)c(O)c2c1OC1=CC(=O)/C(=C(/C)NCC(=O)O)C(=O)[C@]12C | 150 µM | 14 |
| CC(=O)C1=C(O)C=C2Oc3c(C(C)=O)c(O)c(C)c(O)c3[C@@]2(C)C1=O [(+)-USNIC ACID] | 424 µM | 8.2 |
| CC(=O)c1c(O)c(C)c(O)c2c1OC1=CC(=O)/C(=C(/C)NCC(=O)O)C(=O)[C@@]12C | – | 6 |
| CC(=O)c1c(O)c(C)c(O)c2c1OC1=CC(=O)/C(=C(/C)N[C@H](CC(=O)O)CC(C)C)C(=O)[C@]12C | 32.8 µM | 5 |
| CC(=O)c1c(O)c(C)c(O)c2c1OC1=Cc3c(c(C)nn3-c3ccccc3)C(=O)[C@@]12C | 832 µM | 12 |
| COc1ccc(OC)c(/C=C/C(=O)c2c(O)c(C)c(OC)c3c2OC2=Cc4c(c(C)nn4-c4ccccc4)[C@@H](O)[C@@]23C)c1 | 517 µM | 20 |
| COc1c(C)c(O)c2c(c1C(=O)CSc1nc3ccccc3o1)OC1=CC(O)=C(C(C)=O)C(=O)[C@]12C | 178 µM | 7.5 |
| CC(=O)c1c(O)c(C)c(O)c2c1OC1=Cc3c(c(C)nn3-c3ccccc3)[C@H](O)[C@]12C | 47.8 µM | 4 |
| CC(=O)c1c(O)c(C)c(O)c2c1OC1=Cc3c(c(C)nn3-c3ccccc3)C(=O)[C@]12C | 565 µM | 10 |
| CC(=O)c1c(O)c(C)c(O)c2c1OC1=Cc3c(c(C)nn3-c3cccc(C(F)(F)F)c3)C(=O)[C@@]12C | 1100 µM | 16 |
| CC(=O)C1=C(O)C=C2Oc3c4c(c(C)c(O)c3[C@@]2(C)C1=O)OCC4=O | 117 µM | 1.8 |
| CC(=O)C1=C(O)C=C2Oc3c4c(c(C)c(O)c3[C@@]2(C)C1=O)O/C(=C\c1ccc(Br)cc1)C4=O | 39.4 µM | 8.3 |
| CC(=O)[C@@]12O[C@@]13OC1=Cc4c(c(C)nn4-c4ccccc4)C(=O)[C@]1(C)[C@@]3(O)C(O)=C(C)C2=O | 67 µM | 5 |
| COc1ccc(-c2cc(-c3c(O)c(C)c(OC)c4c3OC3=Cc5c(c(C)nn5-c5ccccc5)[C@@H](O)[C@@]34C)n[nH]2)cc1 | 1020 µM | 10 |
| CC(=O)c1c(O)c(C)c(O)c2c1OC1=CC(=O)/C(=C(/C)NCCC(=O)O)C(=O)[C@]12C | 145 µM | 10 |
| COc1cccc(/C=C/C(=O)c2c(O)c(C)c(OC)c3c2OC2=Cc4c(c(C)nn4-c4ccccc4)[C@H](O)[C@]23C)c1OC | 862 µM | 11.3 |
| COc1cccc(/C=C/C(=O)c2c(O)c(C)c(OC)c3c2OC2=Cc4c(c(C)nn4-c4ccccc4)[C@@H](O)[C@@]23C)c1OC | 862 µM | 17 |
| COc1ccc2[nH]c(SCC(=O)c3c(OC)c(C)c(O)c4c3OC3=CC(O)=C(C(C)=O)C(=O)[C@@]34C)nc2c1 | 560 µM | 23.1 |
| CC(=O)C1=C(O)C=C2Oc3c(C(=O)CSCc4ccc(C)cc4)c(O)c(C)c(O)c3[C@@]2(C)C1=O | 2.1 µM | 1 |
| COc1ccccc1/C=C/C(=O)c1c(O)c(C)c(OC)c2c1OC1=Cc3c(c(C)nn3-c3ccccc3)[C@@H](O)[C@@]12C | 909 µM | 11 |
| COc1c(C)c(O)c(C(=O)/C=C/c2ccc(SC)cc2)c2c1[C@]1(C)C(=Cc3c(c(C)nn3-c3ccccc3)[C@H]1O)O2 | 530 µM | 10 |
| COc1ccc(/C=C/C(=O)c2c(O)c(C)c(OC)c3c2OC2=Cc4c(c(C)nn4-c4ccccc4)[C@@H](O)[C@@]23C)c(OC)c1OC | 279 µM | 8.5 |
| COc1c(C)c(O)c(C(=O)/C=C/c2ccccc2)c2c1[C@]1(C)C(=Cc3c(c(C)nn3-c3ccccc3)CC13CO3)O2 (single isomer, unassigned; (+)) | 18.3 µM | 3.3 |
| CC(=O)C1=C(O)C=C2Oc3c(C(C)=O)c(O)c(C)c(O)c3[C@]2(C)C1=O [(-)-USNIC ACID] | 134 µM | 10.2 |
| COc1c(C)c(O)c(C(C)=O)c2c1[C@]1(C)C(=Cc3c(c(C)nn3-c3ccccc3)CC13CO3)O2 (single isomer, unassigned; (+)) | 681 µM | 2.6 |
| CC(=O)C1=C(O)C=C2Oc3c(C(C)=O)c(OC(F)(Cl)C(F)F)c(C)c(O)c3[C@@]2(C)C1=O (some centres undefined) | 100 µM | 14 |

From ChEMBL document CHEMBL3352088, “Novel derivatives of usnic acid effectively inhibiting reproduction of influenza A virus” (Bioorg Med Chem, 2014)
